The subject of this assay is Cellular tumor antigen p53 (Homo sapiens), P04637 [Y220C]. Kind of assay: Stabilization of p53Y220C mutant (unknown origin) expressed in human NCI-H1299 cells assessed as increase in melting temperature incubated for 1 hr by CETSA analysis. The format is cell-based. The gist of the method: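 CETSA: NCI-H1299 (p53Y220C) stable cells were treated with DMSO or 100 μM for 1 h, then heated from 32 to 50 °C. Soluble p53 was detected by Western blot. Results are representative of at least two independent experiments.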

As usually defined, the ΔTm is the shift of the melting midpoint relative to a reference. Regarding `C=C(C)C(=O)n1cc(C)c2c(-c3ccc4c(c3)CCN(C)C4)cncc21`, the ΔTm was 8.3 °C.

The values are drawn from ChEMBL document CHEMBL5614410, “Design, Synthesis, and Evaluation of p53Y220C Acetylation Targeting Chimeras (AceTACs)” (J Med Chem, 2024).
